Experimental data taken from ChEMBL document CHEMBL4251662, “Alkyl indole-based cannabinoid type 2 receptor tools: Exploration of linker and fluorophore attachment” (Eur J Med Chem, 2018).
Calls of active or inactive are those of the source. The calls are words filed in the database; no cut-off is given here.

Experiments:
Cannabinoid receptor 1 [1] = molecular target: T1, Cannabinoid receptor 1 (Homo sapiens, UniProt P21554); test: Displacement of [3H]CP55,940 from N-terminal HA-tagged human CB1 receptor expressed in HEK293 cell membranes at 10 uM after 1 hr by microbeta scintillation counting method relative to control
T1 sequence (P21554 whole entry): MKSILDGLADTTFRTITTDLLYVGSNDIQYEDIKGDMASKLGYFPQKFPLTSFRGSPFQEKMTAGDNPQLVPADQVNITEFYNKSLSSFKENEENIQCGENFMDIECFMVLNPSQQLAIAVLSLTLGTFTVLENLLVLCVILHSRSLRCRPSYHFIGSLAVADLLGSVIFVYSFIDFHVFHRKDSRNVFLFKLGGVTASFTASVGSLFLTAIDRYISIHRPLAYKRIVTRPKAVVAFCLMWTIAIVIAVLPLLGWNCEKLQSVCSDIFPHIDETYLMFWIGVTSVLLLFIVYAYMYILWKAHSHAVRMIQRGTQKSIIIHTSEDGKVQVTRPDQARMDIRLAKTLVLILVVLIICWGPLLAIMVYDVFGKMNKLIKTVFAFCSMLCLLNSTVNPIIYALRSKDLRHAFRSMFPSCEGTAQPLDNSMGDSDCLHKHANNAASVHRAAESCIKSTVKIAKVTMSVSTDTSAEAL
In short: (§1)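 Single-point competition screen against [3H]CP55,940 in HEK293 cells over-expressing 3HA-tagged hCB2 or hCB1. Compounds giving more than 50% displacement went on to full concentration-response curves.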

Cannabinoid receptor 1 [2] = molecular target: T1, Cannabinoid receptor 1; test: Displacement of [3H]CP55,940 from N-terminal HA-tagged human CB1 receptor expressed in HEK293 cell membranes after 1 hr by microbeta scintillation counting method
Cannabinoid receptor 2 [3] = molecular target: T2, Cannabinoid receptor 2 (Homo sapiens, UniProt P34972); test: Displacement of [3H]CP55,940 from N-terminal HA-tagged human CB2 receptor expressed in HEK293 cell membranes after 1 hr by microbeta scintillation counting method
T2 sequence (P34972 whole entry): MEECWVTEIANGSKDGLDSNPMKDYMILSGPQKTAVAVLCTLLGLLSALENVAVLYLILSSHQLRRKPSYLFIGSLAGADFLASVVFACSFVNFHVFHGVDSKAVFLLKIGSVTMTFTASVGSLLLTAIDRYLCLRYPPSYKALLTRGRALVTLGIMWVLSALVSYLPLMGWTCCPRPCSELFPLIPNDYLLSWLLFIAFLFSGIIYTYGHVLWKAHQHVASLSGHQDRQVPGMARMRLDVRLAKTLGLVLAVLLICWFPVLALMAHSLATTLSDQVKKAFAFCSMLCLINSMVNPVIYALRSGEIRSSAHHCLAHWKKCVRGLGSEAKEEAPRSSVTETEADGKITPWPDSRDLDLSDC

Cannabinoid receptor 2 [4] = molecular target: T2, Cannabinoid receptor 2; test: Displacement of [3H]CP55,940 from N-terminal HA-tagged human CB2 receptor expressed in HEK293 cell membranes at 10 uM after 1 hr by microbeta scintillation counting method relative to control; in short: as §1
HEK293 [5] = test: Effect on forskolin-stimulated cAMP level in HEK293 cells at 1 uM by BRET assay relative to control; assay type: ADME, cell-based; conditions: human, hek293, 1 µM
In short: (§2)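 Wild-type HEK293 cells lacking transfected receptor, tested at 10 µM and 1 µM. Forskolin-stimulated cAMP measured by BRET as a check that responses are receptor-mediated.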

HEK293 [6] = test: Effect on forskolin-stimulated cAMP level in HEK293 cells at 10 uM by BRET assay relative to control; assay type: ADME, cell-based; conditions: human, hek293, 10 µM; in short: as §2
Cannabinoid receptor 1 [7] = molecular target: T1, Cannabinoid receptor 1; test: Agonist activity at N-terminal HA-tagged human CB1 receptor expressed in HEK293 cells transfected with YFP-Epac-RLuc assessed as decrease in forskolin-stimulated cAMP level at 10 uM by BRET assay; assay type: functional, cell-based
In short: (§3)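 Single-concentration screen at 10 µM in CB receptor-expressing HEK293 cells, run with and without CP55,940 as reference agonist. Forskolin-stimulated cAMP read by BRET biosensor. A fall in cAMP is scored as agonism and a rise as inverse agonism.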

Cannabinoid receptor 2 [8] = molecular target: T2, Cannabinoid receptor 2; test: Agonist activity at N-terminal HA-tagged human CB2 receptor expressed in HEK293 cells transfected with YFP-Epac-RLuc assessed as decrease in forskolin-stimulated cAMP level by BRET assay relative to control; assay type: functional, cell-based
In short: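 BRET cAMP biosensor read-out in HEK293 cells expressing HA-tagged human CB1 or CB2, with forskolin stimulation (5 µM). Concentration-response curves; area-under-curve values normalised to forskolin alone = 100% and basal = 0%. EC50 taken for agonists and IC50 for inverse agonists. Mean of at least three independent experiments, each point in duplicate.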

Cannabinoid receptor 2 [9] = molecular target: T2, Cannabinoid receptor 2; test: Agonist activity at N-terminal HA-tagged human CB2 receptor expressed in HEK293 cells transfected with YFP-Epac-RLuc assessed as decrease in forskolin-stimulated cAMP level at 10 uM by BRET assay; assay type: functional, cell-based; in short: as §3

Row | Structure (SMILES) | inhibition (Cannabinoid receptor 1 [1]) [%] | Ki (Cannabinoid receptor 2 [3]; read-out: Ki) [µM] | inhibition (Cannabinoid receptor 2 [4]) [%] | further results
1 | COc1ccc(C(=O)c2cn(CCN3CCOCC3)c3ccc(OCC(=O)O)cc23)cc1 | > 50 | > 10 | > 50 | Ki (Cannabinoid receptor 1 [2]; read-out: Ki): > 10 µM
2 | COc1ccc(C(=O)c2cn(CCN3CCOCC3)c3ccc(OCC(=O)NCCCCCCCCNC(=O)CCCCCNC(=O)COc4ccc(/C=C/C5=[N+]6C(=Cc7ccc(-c8cccs8)n7[B-]6(F)F)C=C5)cc4)cc23)cc1 |  |  |  | Ki (Cannabinoid receptor 2 [3]; hek293): Not Active
3 | COc1ccc(C(=O)c2cn(CCN3CCOCC3)c3cc(O)ccc23)cc1 |  | > 10 | > 50 | Ki (Cannabinoid receptor 1 [2]; hek293): Not Active
4 | COc1ccc(C(=O)c2cn(CCN3CCOCC3)c3ccc(OCCCCCCC(=O)NCCOCCOCCNC(=O)CCCCCNC(=O)COc4ccc(/C=C/C5=[N+]6C(=Cc7ccc(-c8cccs8)n7[B-]6(F)F)C=C5)cc4)cc23)cc1 |  | > 10 |  | Ki (Cannabinoid receptor 1 [2]; read-out: Ki): > 10 µM
5 | Cc1c(C(=O)c2cccc3ccccc23)c2cccc3c2n1[C@H](CN1CCOCC1)CO3 [WIN-552122] |  |  |  | Activity (HEK293 [5]): 96.1%; Activity (HEK293 [6]): 102.6%
6 | COc1ccc(C(=O)c2cn(CC3CCOC3)c3ccc(O)cc23)cc1 (stereo not given) |  | > 10 | > 50 | Ki (Cannabinoid receptor 1 [2]; hek293): Not Active
7 | COc1ccc(C(=O)c2cn(CCN3CCOCC3)c3ccc(OCCCCC(=O)NCCOCCOCCNC(=O)CCCCCNC(=O)COc4ccc(/C=C/C5=[N+]6C(=Cc7ccc(-c8cccs8)n7[B-]6(F)F)C=C5)cc4)cc23)cc1 |  | > 10 |  | Ki (Cannabinoid receptor 1 [2]; read-out: Ki): > 10 µM
8 | CC(C)(NC(=O)COc1ccc2c(c1)c(C(=O)c1cccc3ccccc13)cn2CCN1CCOCC1)C(=O)NC(C)(C)C(=O)NCCNC(=O)CCCCCNC(=O)COc1ccc(/C=C/C2=[N+]3C(=Cc4ccc(-c5cccs5)n4[B-]3(F)F)C=C2)cc1 |  | > 10 |  | 
9 | COc1ccc(C(=O)c2cn(CC3CCOCC3)c3ccc(OCC(=O)NC(C)(C)C(=O)NC(C)(C)C(=O)NCCNC(=O)CCCCCNC(=O)COc4ccc(/C=C/C5=[N+]6C(=Cc7ccc(-c8cccs8)n7[B-]6(F)F)C=C5)cc4)cc23)cc1 |  | > 10 |  | 
10 | COc1ccc(C(=O)c2cn(CCN3CCOCC3)c3ccc(OCC(=O)N[C@@H](C)C(=O)N[C@@H](C)C(=O)NCCN)cc23)cc1 | > 50 |  |  | Ki (Cannabinoid receptor 2 [3]; hek293): Not Active
11 | CCCCCCC(C)(C)c1ccc([C@@H]2C[C@H](O)CC[C@H]2CCCO)c(O)c1 [CP-55940] |  |  |  | Activity (HEK293 [5]): 99.2%; Activity (Cannabinoid receptor 1 [7]): Active; Activity (HEK293 [6]): 98%; Emax (Cannabinoid receptor 2 [8]): 41%; Activity (Cannabinoid receptor 2 [9]): Active
12 | COc1ccc(C(=O)c2cn(CC3CCOCC3)c3c(OCCCCC(=O)NCCOCCOCCNC(C)=O)cccc23)cc1 | > 50 | > 10 | > 50 | Ki (Cannabinoid receptor 1 [2]; read-out: Ki): > 10 µM
13 | COc1ccc(C(=O)c2cn(CCN3CCOCC3)c3ccc(OCC(=O)NC(C)(C)C(=O)NC(C)(C)C(=O)NCCNC(=O)CCCCCNC(=O)COc4ccc(/C=C/C5=[N+]6C(=Cc7ccc(-c8cccs8)n7[B-]6(F)F)C=C5)cc4)cc23)cc1 |  | > 10 |  | 
14 | COc1ccc(C(=O)c2cn(CCN3CCOCC3)c3ccc(OCC(=O)NCCOCCOCCNC(C)=O)cc23)cc1 | > 50 | > 10 | > 50 | 
15 | COc1ccc(C(=O)c2cn(CC3CCOCC3)c3ccc(OCC(=O)N[C@@H](C)C(=O)N[C@@H](C)C(=O)NCCN)cc23)cc1 | > 50 |  |  | Ki (Cannabinoid receptor 2 [3]; hek293): Not Active
16 | O=C(CCCCCNC(=O)COc1ccc(/C=C/C2=[N+]3C(=Cc4ccc(-c5cccs5)n4[B-]3(F)F)C=C2)cc1)NCCOCCOCCNC(=O)COc1ccc2c(c1)c(C(=O)c1cccc3ccccc13)cn2CCN1CCOCC1 |  | > 10 |  | 
17 | COc1ccc(C(=O)c2cn(CC3CCOCC3)c3ccc(OCCOCCOCCOCCNC(C)=O)cc23)cc1 |  | > 10 | > 50 | Ki (Cannabinoid receptor 1 [2]; hek293): Not Active
18 | C[C@H](NC(=O)COc1ccc2c(c1)c(C(=O)c1cccc3ccccc13)cn2CCN1CCOCC1)C(=O)N[C@@H](C)C(=O)NCCN | > 50 |  |  | Ki (Cannabinoid receptor 2 [3]; hek293): Not Active
19 | O=C(O)COc1ccc2c(c1)c(C(=O)c1cccc3ccccc13)cn2CCN1CCOCC1 | > 50 | > 10 | > 50 | Ki (Cannabinoid receptor 1 [2]; read-out: Ki): > 10 µM
20 | COc1ccc(C(=O)c2cn(CCN3CCOCC3)c3ccc(OCC(=O)NCCCCCCCCN)cc23)cc1 | > 50 | > 10 | > 50 | 
21 | NCCCCCCCCNC(=O)COc1ccc2c(c1)c(C(=O)c1cccc3ccccc13)cn2CCN1CCOCC1 | > 50 | > 10 | > 50 | 
22 | COc1ccc(C(=O)c2cn(CCN3CCOCC3)c3ccc(OCC(=O)NCCOCCOCCN)cc23)cc1 | > 50 | > 10 | > 50 | 
23 | COc1ccc(C(=O)c2cn(CCN3CCOCC3)c3ccc(OCC(=O)NCCOCCOCCNC(=O)CCCCCNC(=O)COc4ccc(/C=C/C5=[N+]6C(=Cc7ccc(-c8cccs8)n7[B-]6(F)F)C=C5)cc4)cc23)cc1 |  | > 10 |  | 
24 | O=C(CCCCCNC(=O)COc1ccc(/C=C/C2=[N+]3C(=Cc4ccc(-c5cccs5)n4[B-]3(F)F)C=C2)cc1)NCCCCCCCCNC(=O)COc1ccc2c(c1)c(C(=O)c1cccc3ccccc13)cn2CCN1CCOCC1 |  |  |  | Ki (Cannabinoid receptor 2 [3]; hek293): Not Active
25 | NCCOCCOCCNC(=O)COc1ccc2c(c1)c(C(=O)c1cccc3ccccc13)cn2CCN1CCOCC1 | > 50 | > 10 | > 50 | 
